Only a selection was taken, and hits are over-represented in it overall.
L major viab – Leishmania major promastigote growth inhibition; Leishmania major promastigotes, resazurin fluorescence viability; inhibition, % at 10 µM; hit rate 9% among 200,000; in the data active = inhibition above about 50%;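 note: promastigotes grown with compound for 44 hours at 28 °C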
UPR XBP1 act – adaptive UPR (XBP1) activation | CHO-XBP1 luciferase reporter, IRE1-XBP1 UPR activation, luminescence; percent of tunicamycin response, DMSO as zero | activation, % at 20 µM | hit rate 0.33% among 330,000 | AID 463104;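 active = versus positive control, 20 µM dose yields 30% or more activation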
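Material: IRE1-XBP1 luciferase reporter CHO line / Quantity: one thousand reporter cells per well / Buffer or medium: F12 with 10% serum / Compound: 20 µM single concentration, DMSO 1% / Times: 6 h treatment, 37 °C / Detection: Steady-Glo luciferase glow luminescence, 10 min after reagent addition / Benchmarks: tunicamycin high, DMSO low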
CHOP inh – inhibitors of CHOP induction in ER stress response; CHO-K1 CHOP-promoter luciferase, tunicamycin-induced, 15-18 h; inhibition, % at 10 µM; hit rate 3.8% among 220,000; AID 2732;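 active = compounds that reduced the stress-induced luciferase reporter signal by more than about 70% of percent inhibition, limit read from the data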
CHOP UPR activ – activators of apoptotic arm of unfolded protein response (CHOP); hit rate 0.34% among 330,000; AID 449763; CHO-CHOP luciferase reporter, UPR activation, luminescence; percent of tunicamycin response over DMSO baseline; activation, % at 10 µM;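 active = at 10 µM dose, activation of 40% or more, normalized to positive control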
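Test system: CHO CHOP reporter cells. Input: 500 CHO-CHOP cells per well. Medium: F12 with 10% FBS. Technique: luciferase luminescence. Measure: percent activation relative to tunicamycin control. Dosing: 10 µM compound, 0.5% DMSO. Timing: 16-18 h cell attachment, then 6 h compound exposure, 37 °C.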
T cruzi inh – blocks replication of Trypanosoma cruzi | hit rate 1.4% among 300,000 | inhibition, % (no concentration beside the values) | AID 1885 | T. cruzi beta-gal in NIH3T3, luminescence, 90 h;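 active = mean inhibition across valid replicates above about 55%, limit read from the data; inconclusive = mean below that limit but half or more replicates reach it; inactive = mean below it, under half of replicates reach it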;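 note: signal also drops with host cell toxicity which is not excluded here; higher percent means less beta-gal luminescence so fewer parasites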
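System: Mouse NIH/3T3 fibroblasts infected with β-gal-expressing T. cruzi Tulahuen C4 | Quantity: NIH/3T3 cells, 5,000 per well | Reagent: 5000 reporter trypomastigotes per well | Dosing: Compound pinned at 50 nL/well, DMSO | Schedule: 3 h host attachment, then at least 90 h co-culture | Detection: GalScreen luminescence, 60 min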
Dynein transport – dynein cargo transport inhibition; z-score, hits read low; 3617.4 mouse cells, GR-EGFP nuclear translocation imaging; test concentration mostly 20 µM; stimulated with dexamethasone, 1 µM; stronger effect = lower value; hit rate 0.47% among 220,000; AID 1381;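 active = plate z-score of nuclear minus cytoplasmic receptor signal below a set negative limit, without overly bright fluorescence or cell loss, cut at about -3.5 in these data, passing the limit was not always enough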;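 note: z-score of nuclear minus cytoplasmic ring GR-EGFP intensity difference per well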
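Schedule: 48 h induction, then 1 h compound, then 30 min agonist, 37 °C. Buffer or medium: tetracycline-free induction medium containing charcoal-stripped FBS. Reagent: 1.0 µM final dexamethasone stimulus. Evaluation: nuclear versus cytoplasmic GR-EGFP signal, averaged per well. Signal: high-content fluorescence imaging after fixation.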
Dynein confirm – dynein cargo transport inhibition, confirmation. hit rate 69% among 1,000. calls only at 20 µM. shares compounds with Dynein transport. AID 463116. 3617.4 GR-EGFP nuclear translocation imaging, dexamethasone-induced;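 active = inhibition of receptor movement into the nucleus at or above a set limit in both runs, with normal cell brightness and cell count; inconclusive = limit reached in only one run, brightness and count normal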;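 note: dexamethasone at 1 µM final in well for 30 min; nuclear minus cytoplasmic GR-EGFP mean intensity difference in channel 2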
CHOP inh conf – confirmation of CHOP induction inhibitors | CHO-CHOP promoter luciferase reporter, tunicamycin-induced, luminescence | inhibition, % at 10 µM | shares compounds with CHOP inh | hit rate 45% among 2,100 | AID 504437;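 active = mean of three repeat readings of reporter signal inhibition above a set limit, cut at about 70% in these data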
UPR CHOP confirm – apoptotic UPR (CHOP) activation, confirmed; CHO-CHOP cells, CHOP-luciferase reporter luminescence; percent of tunicamycin response, DMSO as zero; hit rate 64% among 1,000; activation, % at 10 µM; shares compounds with CHOP UPR activ; AID 463112; in the data active = activation above about 33%
Of the large screens only hits and unclear results are named; the others gave an inactive call (follow-up assays come after a bar, where shown).

O=C(CCl)c1ccc2c(c1)CCN2C(=O)C1CCCCC1	L major viab 100.4, CHOP inh 109.4, T cruzi inh 89.8, Dynein transport -5.68 | Dynein confirm active | CHOP inh conf inactive
O=S1(=O)C=C(Sc2nc3ccccc3s2)c2ccccc21	L major viab 100.3, T cruzi inh 69.2, Dynein transport -4.11 (no result: CHOP inh) | Dynein confirm active | CHOP inh conf 114.8
COc1ccc(OC)c2sc(NC(=O)C3CC3)nc12	none
O=C1C=CC(O)(c2cc(=O)c3c(O)cc(O)cc3o2)C=C1	L major viab 70.0, CHOP inh 108.0, Dynein transport -6.75 | Dynein confirm active | CHOP inh conf 121.7
CCC(C(=O)c1ccccc1)P(=O)(NN)c1ccccc1 (stereo unspecified)	none (no result: L major viab)
Cc1ccc(NC(=O)CCl)cc1S(=O)(=O)N1CCCCCC1	L major viab 90.7, CHOP inh 107.9, Dynein transport -4.14 | Dynein confirm active | CHOP inh conf 134.3
O=[N+]([O-])/C=C/c1cn(Cc2ccc(Cl)cc2)c2ccccc12	L major viab 99.3, CHOP inh 100.5, Dynein transport -3.72 | Dynein confirm inactive | CHOP inh conf inactive
CC(=O)NC12CC3CC(C1)CC(C(=O)N(C)Cc1cccc(Cl)c1Cl)(C3)C2	none (no result: L major viab, CHOP inh, Dynein transport)
O=S(=O)(c1cccc(Br)c1)N1CCN(C(=S)NCC2CCCO2)CC1 (stereo unspecified)	none (no result: L major viab, CHOP inh, Dynein transport)
NC(N)=[N+]1CCc2ccccc2C1	none (no result: L major viab, UPR XBP1 act, CHOP UPR activ, T cruzi inh, Dynein transport)
O=C1CCCCc2sc(Br)c([N+](=O)[O-])c2N1	CHOP inh 104.7, Dynein transport -6.46 (no result: L major viab) | Dynein confirm active | CHOP inh conf inactive
COc1ccc(-c2cc(C(F)(F)F)nc(S(=O)(=O)CCCC(=O)Nc3cc(C)on3)n2)cc1OC	CHOP inh 105.8, Dynein transport -4.97 (no result: UPR XBP1 act, CHOP UPR activ) | Dynein confirm active | CHOP inh conf inactive
O=C(c1cc(C2CC2)on1)N1CCCC(N2CCN(c3ccc(F)cc3)CC2)C1 (stereo unspecified)	none (no result: L major viab, CHOP inh, Dynein transport)
CN(Cc1ccc(Cl)cc1)C(=O)CCl	CHOP inh 104.4, Dynein transport -6.22 | Dynein confirm active | CHOP inh conf inactive
O=[N+]([O-])c1ccc(S(=O)(=O)CC(CN2CCCCC2)N2CCCCC2)cc1 (stereo unspecified)	L major viab 100.6, CHOP inh 105.1 | Dynein confirm active | CHOP inh conf 95.3
COc1ccccc1OCC(=O)N/N=C1/C=C(C)CC1	none
CC1CCN(C(=O)COC(=O)C2CCN(S(=O)(=O)c3ccc4c(c3)OCCO4)CC2)CC1	none (no result: L major viab, CHOP inh, Dynein transport)
Cc1cc(C)nc(SC2=CS(=O)(=O)c3ccccc32)n1	none
O=C(CCl)N(c1ccc(Cl)cc1)c1c[nH]c2ccccc12	L major viab 100.4, T cruzi inh 58.3, Dynein transport -5.32 (no result: CHOP inh) | Dynein confirm active | CHOP inh conf 119.0
CCOC(=O)c1c(C)sc2c1N(C(=O)CCl)c1cc(Cl)ccc1S2	L major viab 100.6, Dynein transport -3.97 (no result: CHOP inh) | Dynein confirm active | CHOP inh conf inactive
C=CCn1c(Sc2ncc([N+](=O)[O-])s2)n[nH]c1=O	Dynein transport -5.7 (no result: L major viab) | Dynein confirm active
Cc1ccc(S(=O)(=O)/N=C(\Sc2ccccc2)c2ccccc2)cc1	CHOP inh 106.7, Dynein transport -3.52 | Dynein confirm active | CHOP inh conf inactive
CCc1ccc(CN(C)C(=O)CCc2nnc(CCc3ccccc3OC)o2)nc1	none
COc1cc(C(=O)Nc2ccc3nc(N4CCN(C)CC4)cc(C)c3c2)cc(OC)c1OC	none (no result: L major viab, CHOP inh, Dynein transport)
COc1ccc(-c2csc(NC(=O)CCN3C(=O)C4CC=CCC4C3=O)n2)cc1OC (stereo unspecified)	none (no result: L major viab, CHOP inh, Dynein transport)
N=c1n(Cc2ccccc2)c2ccccc2n1CC(O)COc1ccc(Cl)cc1Cl (stereo unspecified)	L major viab 100.4, CHOP inh 109.1, Dynein transport -3.79 | Dynein confirm inactive | CHOP inh conf 92.3
CCOC(=O)c1c(C)oc2c1c(C(c1cccnc1)N1CCOCC1)c(O)c1ccccc12 (stereo unspecified)	L major viab 96.8, CHOP inh 107.4, CHOP UPR activ 70.5, Dynein transport -3.71 | Dynein confirm inconclusive | CHOP inh conf inactive | UPR CHOP confirm 134.3
Cn1cnnc1Sc1nc([N+](=O)[O-])nn1C	none
Cc1cc(C)nc(Nc2n[nH]c(C)n2)n1	none
Cc1cc(Br)ccc1NC(=O)CNC(=O)CN(C)C1CCS(=O)(=O)C1 (stereo unspecified)	none (no result: L major viab, CHOP inh, T cruzi inh, Dynein transport)
Cc1noc(C)c1S(=O)(=O)N(C)C[C@H]1Oc2ccc(NC(=O)NC3CCCCC3)cc2C(=O)N([C@H](C)CO)C[C@@H]1C	none (no result: L major viab, CHOP inh, T cruzi inh, Dynein transport)
CC(C)(C)OC(=O)NCCc1nnc(S(=O)(=O)Cc2ccc(Cl)cc2Cl)o1	CHOP inh 105.8, Dynein transport -6.28 | Dynein confirm inconclusive | CHOP inh conf 129.4
Cc1ccc(-n2ncc(Br)c(Br)c2=O)cc1	L major viab 100.2, CHOP inh 104.8, T cruzi inh 74.6, Dynein transport -5.9 (no result: UPR XBP1 act, CHOP UPR activ) | Dynein confirm active | CHOP inh conf 120.8
CC1=CC(=O)C=C(C)C1=NOS(=O)(=O)c1ccccc1	L major viab 100.5, Dynein transport -5 (no result: UPR XBP1 act, CHOP inh, CHOP UPR activ) | Dynein confirm active | CHOP inh conf 73.5
O=C(CSc1nncn1-c1ccccc1)N1CCCC1	none (no result: L major viab, CHOP inh, Dynein transport)
O=C(NCC1CCCO1)C(c1ccncc1)N(Cc1ccc(F)cc1)C(=O)CN1C(=O)c2ccccc2S1(=O)=O (stereo unspecified)	none
O=C(CCl)N1CCN2C(=O)c3ccccc3C12c1ccc(Cl)cc1 (stereo unspecified)	L major viab 100.4, CHOP inh 105.4, Dynein transport -4.65 | Dynein confirm active | CHOP inh conf 112.9
COc1ccc(OC)c(C=NNC(=O)c2ccccc2NS(=O)(=O)c2cccs2)c1	none (no result: L major viab, CHOP inh, T cruzi inh, Dynein transport)
c1ccc(CSc2nc3ccccc3[nH]2)cc1	none (no result: L major viab)
Cc1ccc2nc(Nc3ccc4[nH]c(=O)[nH]c4c3)c(-n3nc(C)cc3C)nc2c1	CHOP inh 104.1 | Dynein confirm inactive | CHOP inh conf 114.4
CO/N=C/c1ccc(Sc2ccccc2)c([N+](=O)[O-])c1	none

Assay outcomes as filed in PubChem.
